Experimental data taken from ChEMBL document CHEMBL1137359, “Potent and orally bioavailable 8-bicyclo[2.2.2]octylxanthines as adenosine A1 receptor antagonists” (J Med Chem, 2006).
Converted amounts (≈) assume the structure as drawn.

How the values were obtained:
[1] = Half life in Sprague-Dawley rat at 2 mg, po; type: ADME, organism-based; details: in vivo
Procedure, shortened: (§1)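 Pharmacokinetics after one oral dose in male Sprague-Dawley rats (1 mg/kg, or 2 mg dose), beagle dogs and cynomolgus monkeys (1 mg/kg). Bioavailability, half-life, clearance and volume of distribution reported as mean ± variation.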

[2] = Solubility in 5% dextrose in water; type: physicochemical
Procedure, shortened: (§2)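 Solubility of each compound measured in sterile water for injection, 0.9% saline, 5% dextrose in water, ethanol and octanol; values in mg/mL from duplicate determinations per solvent, individual values varying <5%.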

[3] = Solubility in 0.9% saline; type: physicochemical; procedure, shortened: as §2
[4] = molecular target: Adenosine receptor A2a (Homo sapiens, UniProt P29274); assay: Displacement of [125I]ZM-241385 from human adenosine A2A receptor expressed in HEK cells; type: cell-based, HEK293
Sequence of Adenosine receptor A2a (Homo sapiens, UniProt P29274) (P29274 whole entry): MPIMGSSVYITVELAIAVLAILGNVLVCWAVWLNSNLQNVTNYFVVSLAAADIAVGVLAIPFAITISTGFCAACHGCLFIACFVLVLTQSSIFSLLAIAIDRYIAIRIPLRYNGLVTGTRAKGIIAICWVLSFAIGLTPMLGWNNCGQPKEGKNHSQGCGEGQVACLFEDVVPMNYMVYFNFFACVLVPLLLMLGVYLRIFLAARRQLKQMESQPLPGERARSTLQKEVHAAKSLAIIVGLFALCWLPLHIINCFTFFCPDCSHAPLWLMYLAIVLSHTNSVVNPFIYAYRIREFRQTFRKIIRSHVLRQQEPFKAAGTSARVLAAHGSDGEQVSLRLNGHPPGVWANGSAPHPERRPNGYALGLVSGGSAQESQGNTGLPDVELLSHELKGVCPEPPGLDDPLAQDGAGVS
Procedure, shortened: (§3)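 Membranes from stably transfected CHO-K1 (hA1) or HEK (hA2A, hA2B, hA3) cells, 2 h at room temperature in 50 mM HEPES pH 7.4, 1 mM EDTA, 5 mM MgCl2, 1 U/mL adenosine deaminase. 5% DMSO final except hA3. Full curves 10^-11–10^-5 M, seven concentrations, four determinations each. Filtration, γ-counting, Ki derived.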

[5] = Solubility in ethanol; type: physicochemical; procedure, shortened: as §2
[6] = Oral bioavailability in Sprague-Dawley rat at 2 mg, po; type: ADME, organism-based; details: in vivo; procedure, shortened: as §1
[7] = Clearance in Sprague-Dawley rat at 2 mg, po; type: ADME, organism-based; details: in vivo; procedure, shortened: as §1
[8] = Aqueous solubility of the compound; type: physicochemical; details: water; procedure, shortened: as §2
[9] = system: Rattus norvegicus; assay: Volume of distribution in Sprague-Dawley rat at 2 mg, po; type: ADME, organism-based; details: in vivo; procedure, shortened: as §1
[10] = molecular target: T1, Adenosine receptor A3 (Homo sapiens) (UniProt P0DMS8); assay: Displacement of [125I]ABA from human adenosine A3 receptor expressed in HEK cells relative to control; type: cell-based; design: concentration or dose not given beside the values; details: HEK293
T1 sequence (whole entry): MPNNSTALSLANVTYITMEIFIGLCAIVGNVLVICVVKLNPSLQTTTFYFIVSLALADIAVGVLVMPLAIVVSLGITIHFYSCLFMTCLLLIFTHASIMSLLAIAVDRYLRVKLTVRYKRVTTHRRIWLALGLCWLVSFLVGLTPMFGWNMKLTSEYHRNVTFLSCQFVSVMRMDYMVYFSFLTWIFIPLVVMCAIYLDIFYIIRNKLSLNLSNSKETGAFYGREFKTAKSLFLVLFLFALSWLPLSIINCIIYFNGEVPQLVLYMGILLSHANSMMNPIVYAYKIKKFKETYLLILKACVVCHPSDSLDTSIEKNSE
Procedure, shortened: (§4)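 Single-point screen at 1 µM antagonist, run in duplicate, on transfected-cell membranes: CHO-K1 (hA1), HEK (hA2A, hA2B, hA3). 2 h at room temperature in 50 mM HEPES pH 7.4, 1 mM EDTA, 5 mM MgCl2, 1 U/mL adenosine deaminase; 5% DMSO except hA3. Nonspecific binding with 50 µM XAC, or 10 µM BW-1433 for hA3. Result is % radioligand bound relative to control.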

[11] = molecular target: Adenosine receptors; A1 & A2a (Homo sapiens) (UniProt P30542+P29274); assay: Selectivity for human adenosine A1 receptor over human adenosine A2A receptor; type: protein assay
[12] = molecular target: T2, Adenosine receptor A2b (Homo sapiens) (UniProt P29275); assay: Displacement of [125I]3-(4-aminobenzyl)-8-phenyloxyacetate-1-propyl-xanthine from human adenosine A2B receptor expressed in HEK cells relative to control; type: cell-based; design: concentration or dose not given beside the values; details: HEK293; procedure, shortened: as §4
T2 sequence (whole entry): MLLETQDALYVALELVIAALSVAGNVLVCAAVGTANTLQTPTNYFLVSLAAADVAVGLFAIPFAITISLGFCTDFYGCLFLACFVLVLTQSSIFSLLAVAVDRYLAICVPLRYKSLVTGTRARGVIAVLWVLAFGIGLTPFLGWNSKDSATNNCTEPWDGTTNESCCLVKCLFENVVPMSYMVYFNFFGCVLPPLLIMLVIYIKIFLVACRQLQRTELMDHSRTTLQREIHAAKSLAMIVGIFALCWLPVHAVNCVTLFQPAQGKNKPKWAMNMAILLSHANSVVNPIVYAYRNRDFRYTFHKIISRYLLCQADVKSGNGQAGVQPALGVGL

[13] = molecular target: T3, Adenosine receptor A1 (Homo sapiens, UniProt P30542); assay: Displacement of [125I]ABA from human adenosine A1 receptor expressed in CHOK1 cells; type: cell-based, CHO-K1; procedure, shortened: as §3
T3 sequence (P30542 whole entry): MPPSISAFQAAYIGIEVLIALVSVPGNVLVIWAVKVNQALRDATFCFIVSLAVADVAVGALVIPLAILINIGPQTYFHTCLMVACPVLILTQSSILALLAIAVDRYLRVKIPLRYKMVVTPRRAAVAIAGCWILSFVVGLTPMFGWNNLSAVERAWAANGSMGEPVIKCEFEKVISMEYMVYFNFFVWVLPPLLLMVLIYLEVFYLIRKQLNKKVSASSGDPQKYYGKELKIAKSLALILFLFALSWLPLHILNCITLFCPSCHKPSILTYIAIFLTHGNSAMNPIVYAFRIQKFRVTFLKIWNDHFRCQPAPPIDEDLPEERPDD

[14] = Solubility in octanol; type: physicochemical; procedure, shortened: as §2
[15] = molecular target: T4, Adenosine receptor A1 (Rattus norvegicus, UniProt P25099); assay: Displacement of [3H]CPX from rat brain cortex adenosine A1 receptor
T4 sequence (P25099 whole entry): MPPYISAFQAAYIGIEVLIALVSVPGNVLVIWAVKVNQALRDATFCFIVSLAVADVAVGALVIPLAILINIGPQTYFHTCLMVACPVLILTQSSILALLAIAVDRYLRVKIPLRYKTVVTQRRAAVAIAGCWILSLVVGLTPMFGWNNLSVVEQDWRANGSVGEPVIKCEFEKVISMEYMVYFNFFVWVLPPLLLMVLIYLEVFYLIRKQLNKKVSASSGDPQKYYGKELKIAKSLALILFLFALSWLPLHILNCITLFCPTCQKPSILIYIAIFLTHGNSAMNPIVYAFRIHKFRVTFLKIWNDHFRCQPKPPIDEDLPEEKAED
Procedure, shortened: (§5)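 Crude membranes (10-20 µg protein) from rat brain cortex (A1, 2 nM 3H-CPX) or striatum (A2A, 0.5-1.2 nM 3H-ZM241385) incubated 90 min at room temperature in 50 mM Tris-HCl pH 7.4 with 2 U/mL adenosine deaminase. Stopped with ice-cold buffer, then vacuum filtration and scintillation counting. Ki from concentration-response displacement.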

[16] = molecular target: T5, Adenosine receptor A3 (Homo sapiens, UniProt P0DMS8); assay: Displacement of [125I]ABA from human adenosine A3 receptor expressed in HEK cells; type: cell-based, HEK293
T5 sequence (P0DMS8 whole entry): T1 sequence (whole entry)
Procedure, shortened: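 Membranes from stably transfected CHO-K1 (hA1) or HEK (hA2A, hA2B, hA3) cells, 2 h at room temperature in 50 mM HEPES pH 7.4, 1 mM EDTA, 5 mM MgCl2, 1 U/mL adenosine deaminase. 5% DMSO final except hA3. Radioligands: 0.3 nM (hA1) or 0.6 nM (hA3) 125I-ABA, 0.7 nM 125I-ZM241385, 0.5 nM A2B ligand. Full curves 10^-11–10^-5 M, seven concentrations, four determinations each. Filtration, γ-counting, Ki derived.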

[17] = molecular target: Adenosine receptor A2a (Rattus norvegicus, UniProt P30543); assay: Displacement of [3H]ZM-241385 from rat brain striatum adenosine A2A receptor; procedure, shortened: as §5
Sequence of Adenosine receptor A2a (Rattus norvegicus, UniProt P30543) (P30543 whole entry): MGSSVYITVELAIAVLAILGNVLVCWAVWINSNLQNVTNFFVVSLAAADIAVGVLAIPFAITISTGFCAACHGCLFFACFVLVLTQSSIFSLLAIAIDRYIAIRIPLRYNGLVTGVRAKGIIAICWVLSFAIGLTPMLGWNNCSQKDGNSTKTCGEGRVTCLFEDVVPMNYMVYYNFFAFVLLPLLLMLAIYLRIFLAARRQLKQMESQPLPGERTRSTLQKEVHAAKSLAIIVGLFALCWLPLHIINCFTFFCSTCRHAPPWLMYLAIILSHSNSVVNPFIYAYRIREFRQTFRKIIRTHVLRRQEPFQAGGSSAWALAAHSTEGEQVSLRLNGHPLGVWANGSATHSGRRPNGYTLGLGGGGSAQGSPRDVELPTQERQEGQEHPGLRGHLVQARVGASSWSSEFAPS

[18] = system: Rattus norvegicus; assay: Natriuretic effect in orally dosed rat; type: ADME, organism-based; details: po
Procedure, shortened: (§6)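 Male Sprague-Dawley rats in metabolic cages dosed by gavage in 0.5% CMC suspension, 0.001-3 mg/kg (n=3-5 per group; vehicle n=3). Urine collected 4 h, volume measured gravimetrically, Na and K by flame photometry. Urine flow and UNaV expressed per hour, averaged over 4 h.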

[19] = Half life in Sprague-Dawley rat at 1 mg/kg, po; type: ADME, organism-based; design: dose 1 mg/kg, route oral; details: in vivo; procedure, shortened: as §1
[20] = Oral bioavailability in Sprague-Dawley rat at 1 mg/kg, po; type: ADME, organism-based; details: in vivo; procedure, shortened: as §1
[21] = system: Cynomolgus monkey; assay: Volume of distribution in cynomolgus monkey at 1 mg/kg, po; type: ADME, organism-based, Macaca fascicularis; design: dose 1 mg/kg, route oral; details: in vivo; procedure, shortened: as §1
[22] = Half life in Beagle dog at 1 mg/kg, po; type: ADME, organism-based, Canis lupus familiaris; design: dose 1 mg/kg, route oral; details: in vivo; procedure, shortened: as §1
[23] = system: Rattus norvegicus; assay: Volume of distribution in Sprague-Dawley rat at 1 mg/kg, po; type: ADME, organism-based; design: dose 1 mg/kg, route oral; details: in vivo; procedure, shortened: as §1
[24] = Oral bioavailability in cynomolgus monkey at 1 mg/kg, po; type: ADME, organism-based, Macaca fascicularis; details: in vivo; procedure, shortened: as §1
[25] = species: Rattus norvegicus; assay: Reversal of CPA inhibition of isoproterenol-stimulated rat atria; type: functional, organism-based; details: Cardiac atrium
Procedure, shortened: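 Isolated rat atria in Krebs buffer at 37 °C gassed with 95% O2/5% CO2, pH 7.4, stimulated with 30 nM isoproterenol. EC50 taken at 50% restoration, 5 atria per dose group.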

[26] = Clearance in Beagle dog at 1 mg/kg, po; type: ADME, organism-based, Canis lupus familiaris; design: dose 1 mg/kg, route oral; details: in vivo; procedure, shortened: as §1
[27] = system: Canis familiaris; assay: Volume of distribution in Beagle dog at 1 mg/kg, po; type: ADME, organism-based, Canis lupus familiaris; design: dose 1 mg/kg, route oral; details: in vivo; procedure, shortened: as §1
[28] = molecular target: T6, Adenosine receptor A2b (Homo sapiens, UniProt P29275); assay: Displacement of [125I]3-(4-aminobenzyl)-8-phenyloxyacetate-1-propyl-xanthine from human adenosine A2B receptor expressed in HEK cells; type: cell-based, HEK293; procedure, shortened: as §3
T6 sequence (P29275 whole entry): T2 sequence (whole entry)

[29] = Oral bioavailability in Beagle dog at 1 mg/kg, po; type: ADME, organism-based, Canis lupus familiaris; details: in vivo; procedure, shortened: as §1
[30] = Clearance in cynomolgus monkey at 1 mg/kg, po; type: ADME, organism-based, Macaca fascicularis; design: dose 1 mg/kg, route oral; details: in vivo; procedure, shortened: as §1
[31] = Half life in cynomolgus monkey at 1 mg/kg, po; type: ADME, organism-based, Macaca fascicularis; design: dose 1 mg/kg, route oral; details: in vivo; procedure, shortened: as §1
[32] = system: Rattus norvegicus; assay: Diuretic effect in orally dosed rat; type: ADME, organism-based; details: Urine, po; procedure, shortened: as §6
[33] = Clearance in Sprague-Dawley rat at 1 mg/kg, po; type: ADME, organism-based; design: dose 1 mg/kg, route oral; details: in vivo; procedure, shortened: as §1

SMILES	solubility [2]	solubility [3]	Ki [4]	solubility [5]	solubility [8]	Ki [13]	solubility [14]	Ki [15]	Ki [16]	Ki [17]	also measured
CCCn1c(=O)c2nc([C@]34CC[C@](C(=O)O)(CC3)CC4)[nH]c2n(CCC)c1=O	63 mg/mL (≈ 162 mM)	29.8 mg/mL (≈ 76.7 mM)	1.07 µM	51 mg/mL (≈ 131 mM)	18.1 mg/mL (≈ 46.6 mM)	0.033 µM	60 mg/mL (≈ 154 mM)	0.0078 µM			half-life [1]: 2.14 h; bioavailability [6]: 97%; CL/F [7]: 0.136 L/h/kg; Vdss [9]: 0.57 L/kg; Activity [10]: 100%; Ratio Ki [11]: 32; Activity [12]: 48%
CCCn1c(=O)c2[nH]c([C@H]3CC4C[C@@H]3[C@H]3O[C@@H]43)nc2n(CCC)c1=O	0.25 mg/mL (≈ 0.726 mM)	0.43 mg/mL (≈ 1.25 mM)		85.3 mg/mL (≈ 248 mM)	0.46 mg/mL (≈ 1.34 mM)	0.012 µM	4.6 mg/mL (≈ 13.4 mM)	0.0007 µM	4.81 µM	1.25 µM	
CCCn1c(=O)c2[nH]c([C@]34CC[C@](CCC(=O)O)(CC3)CC4)nc2n(CCC)c1=O	12.4 mg/mL (≈ 29.8 mM)	25.4 mg/mL (≈ 61 mM)	6.41 µM		24.4 mg/mL (≈ 58.6 mM)			0.0013 µM	> 10 µM	2.44 µM	ED50 [18]: 0.015 mg/kg; half-life [19]: 3.14 h; bioavailability [20]: 99%; Vdss [21]: 4.25 L/kg; half-life [22]: 6.4 h; Vdss [23]: 0.32 L/kg; bioavailability [24]: 94%; EC50 [25]: 0.0161 µM; Kb ([25]; read-out: pA2 (converted)): 0.000158 µM; CL/F [26]: 0.708 L/h/kg; Vdss [27]: 2.64 L/kg; Ki [28]: 0.09 µM; bioavailability [29]: 78%; CL/F [30]: 0.349 L/h/kg; half-life [31]: 11.1 h; ED50 [32]: 0.015 mg/kg; CL/F [33]: 0.0936 L/h/kg
